Results as given in ChEMBL document CHEMBL1151761, “Radiohalogenated prostate-specific membrane antigen (PSMA)-based ureas as imaging agents for prostate cancer” (J Med Chem, 2008).

What was measured:
Format in all cases: ADME, organism-based
Stomach [1] = experiment: Biodistribution in stomach of PSMA expressing human PC3 PIP and PSMA deficient human PC3 flu cells xenografted SCID mouse at 2 uCi, iv after 5 hrs; conditions: in vivo
[2] = Ratio of drug level in tumor to spleen of human PSMA expressing PC3 PIP and PSMA deficient human PC3 flu cells xenografted SCID mouse at 2 uCi, iv after 60 mins; conditions: in vivo, 1 h
Procedure, shortened: (§1)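 Male SCID mice carried subcutaneous xenografts: PSMA+ PC-3 PIP behind the left shoulder and PSMA− PC-3 flu behind the right, 1–5 × 10^6 cells in HBSS. Mice were used at 3–5 mm tumor diameter. 2 μCi was given by tail vein, and 4 mice per time point were killed by cervical dislocation. %ID/g came from a standard dilution of the dose, decay-corrected. Ratio is PIP tumor %ID/g to organ %ID/g.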

[3] = Ratio of drug level in tumor to bladder of human PSMA expressing PC3 PIP and PSMA deficient human PC3 flu cells xenografted SCID mouse at 2 uCi, iv after 5 hrs; conditions: in vivo
Procedure, shortened: (§2)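 Male SCID mice carried subcutaneous PSMA+ PC-3 PIP (left shoulder) and PC-3 flu (right shoulder) xenografts, 1-5 × 10^6 cells in HBSS, and were used at 3-5 mm tumor diameter. Tail-vein injection of 2 µCi radioligand; four mice per time point, killed by cervical dislocation. %ID/g from a standard dilution of the dose, decay-corrected, mean ± SD; PIP tumor:organ ratios.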

[4] = Biodistribution in PC3 flu tumor of PSMA expressing human PC3 PIP and PSMA deficient human PC3 flu cells xenografted SCID mouse at 2 uCi, iv after 2 hrs; conditions: in vivo; procedure, shortened: as §2
[5] = Ratio of drug level in tumor to kidney of human PSMA expressing PC3 PIP and PSMA deficient human PC3 flu cells xenografted SCID mouse at 2 uCi, iv after 30 mins; conditions: in vivo, 0.5 h; procedure, shortened: as §2
Spleen = experiment: Biodistribution in spleen of PSMA expressing human PC3 PIP and PSMA deficient human PC3 flu cells xenografted SCID mouse at 2 uCi, iv after 2 hrs; conditions: in vivo
[6] = Ratio of drug level in tumor to muscle of human PSMA expressing PC3 PIP and PSMA deficient human PC3 flu cells xenografted SCID mouse at 2 uCi, iv after 2 hrs; conditions: in vivo; procedure, shortened: as §2
Stomach [7] = experiment: Biodistribution in stomach of PSMA expressing human PC3 PIP and PSMA deficient human PC3 flu cells xenografted SCID mouse at 2 uCi, iv after 2 hrs; conditions: in vivo
[8] = Ratio of drug level in tumor to pancreas of human PSMA expressing PC3 PIP and PSMA deficient human PC3 flu cells xenografted SCID mouse at 2 uCi, iv after 2 hrs; conditions: in vivo; procedure, shortened: as §2
[9] = Ratio of drug level in tumor to muscle of human PSMA expressing PC3 PIP and PSMA deficient human PC3 flu cells xenografted SCID mouse at 2 uCi, iv after 30 mins; conditions: in vivo, 0.5 h; procedure, shortened: as §2
[10] = Ratio of drug level in PC3 PIP tumor to PC3 flu tumor of human PSMA expressing PC3 PIP and PSMA deficient human PC3 flu cells xenografted SCID mouse at 2 uCi, iv after 60 mins; conditions: in vivo, 1 h; procedure, shortened: as §2
Stomach [11] = experiment: Biodistribution in stomach of PSMA expressing human PC3 PIP and PSMA deficient human PC3 flu cells xenografted SCID mouse at 2 uCi, iv after 30 mins; conditions: in vivo, 0.5 h
[12] = Ratio of drug level in tumor to stomach of human PSMA expressing PC3 PIP and PSMA deficient human PC3 flu cells xenografted SCID mouse at 2 uCi, iv after 30 mins; conditions: in vivo, 0.5 h; procedure, shortened: as §1
Kidney [13] = experiment: Biodistribution in kidney of PSMA expressing human PC3 PIP and PSMA deficient human PC3 flu cells xenografted SCID mouse at 2 uCi, iv after 30 mins; conditions: in vivo, 0.5 h
Kidney [14] = experiment: Biodistribution in kidney of PSMA expressing human PC3 PIP and PSMA deficient human PC3 flu cells xenografted SCID mouse at 2 uCi, iv after 5 hrs; conditions: in vivo
[15] = Biodistribution in PC3 PIP tumor of PSMA expressing human PC3 PIP and PSMA deficient human PC3 flu cells xenografted SCID mouse at 2 uCi, iv after 30 mins; conditions: in vivo, 0.5 h; procedure, shortened: as §2
Liver = experiment: Biodistribution in liver of PSMA expressing human PC3 PIP and PSMA deficient human PC3 flu cells xenografted SCID mouse at 2 uCi, iv after 30 mins; conditions: in vivo, 0.5 h
[16] = Ratio of drug level in tumor to bladder of human PSMA expressing PC3 PIP and PSMA deficient human PC3 flu cells xenografted SCID mouse at 2 uCi, iv after 60 mins; conditions: in vivo, 1 h; procedure, shortened: as §2
[17] = Ratio of drug level in tumor to heart of human PSMA expressing PC3 PIP and PSMA deficient human PC3 flu cells xenografted SCID mouse at 2 uCi, iv after 60 mins; conditions: in vivo, 1 h; procedure, shortened: as §2

Work on `O=C(O)CC[C@H](NC(=O)N[C@@H](CCCCNC(=O)c1ccc([18F])cc1)C(=O)O)C(=O)O` yielded a Drug uptake (Stomach [1]) of 0.04 % ID/g, a Ratio [2] of 1 and a Ratio [3] of 0.7. The Drug uptake [4] was 0.25 % ID/g, the Ratio [5] was 0.1 and the Drug uptake (Spleen) was 4.4 % ID/g. For the same compound, the Ratio [6] was 19, the Drug uptake (Stomach [7]) was 0.3 % ID/g and the Ratio [8] was 25. For the same compound, the Ratio [9] was 4, the Ratio [10] was 21 and the Drug uptake (Stomach [11]) was 0.8 % ID/g. The Ratio [12] was 11, the Drug uptake (Kidney [13]) was 72 % ID/g and the Drug uptake (Kidney [14]) was 14 % ID/g. The Drug uptake [15] was 8.6 % ID/g, the Drug uptake (Liver) was 8.7 % ID/g and the Ratio [16] was 0.4. For the same compound, the Ratio [17] was 35.
